High-throughput results as filed in PubChem.
Hits are enriched below; roughly 2.9% of the tested compounds scored in any of these assays.
SF1 activator: SF-1 (human) activation | Q13285 | CHO-K1 Gal4-SF-1 LBD luciferase reporter; % increase over DMSO SF-1-specific signal | activation, % at 10 µM | hit rate 1.9% among 65,000 | AID 522;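 active means activation above the mean activation of all tested compounds plus 3 SD, cut at about 50% in these data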
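System: CHO-K1 cells with Gal4–hSF-1 LBD chimera plus Gal4-driven luciferase; quantity: 4,000 CHO-K1 cells per well; compound: one dose, 10 µM compound, 1% DMSO; times: 20 h compound treatment, 37 °C; measured by: SteadyLite luciferase luminescence; read-out: percent activation versus DMSO; benchmarks: DMSO and mock-transfected background; replicates: one test per compound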
MT1-MMP txn act: activates MT1-MMP transcription. HT1080 MT1-MMP promoter luciferase reporter, luminescence, overnight; hits give high values. activation factor at 10 µM. hit rate 0.16% among 86,000. AID 750;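 active means activation factor of at least 2 for MT1-MMP transcription at 10 µM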
RORa activator: activators of human nuclear receptor RORA; hit rate 1.5% among 65,000; P35398; activation, % at 10 µM; CHO-K1 Gal4-RORA LBD luciferase reporter, luminescence; percent increase over mock-subtracted basal signal;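 active means activation above the mean of all tested compounds plus 3 SD, cut at about 49% in these data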;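 further: 0% = DMSO-treated RORA cells and 100% = added signal equal to DMSO minus mock-transfected cells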
Target sequence (P35398 whole entry, looked up, the tested form may be a part): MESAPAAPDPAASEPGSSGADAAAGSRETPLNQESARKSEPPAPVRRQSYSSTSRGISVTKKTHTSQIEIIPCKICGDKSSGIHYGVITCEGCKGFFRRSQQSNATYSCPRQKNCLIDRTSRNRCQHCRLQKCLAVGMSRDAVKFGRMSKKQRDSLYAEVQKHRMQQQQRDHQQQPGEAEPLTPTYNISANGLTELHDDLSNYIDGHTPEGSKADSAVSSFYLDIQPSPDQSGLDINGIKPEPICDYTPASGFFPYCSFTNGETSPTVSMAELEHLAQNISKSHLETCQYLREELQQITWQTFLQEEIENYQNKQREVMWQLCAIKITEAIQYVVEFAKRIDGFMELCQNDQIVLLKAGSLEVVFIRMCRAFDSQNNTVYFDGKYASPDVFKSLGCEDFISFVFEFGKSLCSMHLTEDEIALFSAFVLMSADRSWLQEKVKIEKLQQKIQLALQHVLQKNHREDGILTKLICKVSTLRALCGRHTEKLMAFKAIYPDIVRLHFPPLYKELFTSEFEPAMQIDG
Jurkat tox 60K: reduces viability or proliferation of Jurkat cells | hit rate 1.2% among 56,000 | Jurkat E6.1 viability, ATP luminescence, 48 h | inhibition, % at 4 µM;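 active means inhibition above the mean inhibition of all tested compounds plus 3 SD, cut at about 28% in these data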
HEK293 NFkB inh: inhibitors of the PMA/ionomycin-induced NF-kB reporter in HEK293 cells; HEK-293 NF-kB luciferase reporter, luminescence; inhibition, % at 3 µM; hit rate 0.21% among 62,000;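 active means inhibition above the mean of all tested compounds plus 3 SD, cut at about 40% in these data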;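 further: 0% = stimulated DMSO wells and 100% = 10 µM reference inhibitor 5653914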
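Signal: luciferase luminescence; Material: HEK-293 cells with stable firefly luciferase reporter driven by four HIV NF-kB elements; Probe or stimulus: PMA with ionomycin; Replication: tested once; Times: 1 h compound pretreatment, then 16 h stimulation at 37 °C, 5% CO2; Benchmarks: DMSO and 10 µM reference inhibitor; Evaluation: per-plate % inhibition versus controls.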
The depositor's hits bear a star; / = not tested or not shown.

SMILES	SF1 activator	MT1-MMP txn act	RORa activator	Jurkat tox 60K	HEK293 NFkB inh
Cc1ccc(-c2cnc(-c3ccncc3)o2)cc1	65*	1.4	58*	-3	-19
CCC(Sc1nc2ccccc2c2nc3ccccc3n12)C(=O)NCc1ccco1 (centres undefined)	/	1	/	/	/
O=C(CCSCc1ccccc1Cl)N1CCN(c2cccc(Cl)c2)CC1	/	1.2	/	/	/
COc1ccc(-c2ccc(-c3noc(-c4ccco4)n3)c(OC)n2)cc1	31	1.4	16	3	14
C=CCOC(=O)C1=C(C)NC(SCC(=O)Nc2ccccc2)=C(C#N)C1c1ccco1 (centres undefined)	/	1.2	/	/	/
CCOCCCNc1ccc(-c2ccccc2)nn1	58*	1.5	47	-4	-20
Cc1sc2ncn(CC(=O)OC(C)C(=O)NC(C)(C)C)c(=O)c2c1C (centres undefined)	-14	1.1	7	/	14
Cc1nc(-c2ccccc2)nc2[nH]c(-c3ccccc3)cc(=O)c12	/	1.1	/	/	/
CCCOc1ccc(OC(=O)c2ccc(Br)o2)cc1	-6	1	9	0	7
CCCC(C(=O)NC1CCCC1)N(C(=O)Cn1nnc(-c2ccc(C)o2)n1)c1ccccc1OC (centres undefined)	-6	1.1	22	7	11
COC(=O)Nc1ccc(S(=O)(=O)N2CCCc3ccccc32)cc1	37	0.7	53*	88*	33
O=C(Nc1ccc(Cl)cn1)c1cccc(F)c1	95*	0.9	105*	85*	-2
COc1ccc(O)c(-c2[nH]ncc2C(=O)c2ccccc2C)c1	-4	1.1	-17	/	19
Cn1c(NCc2ccccc2Cl)nc2ccccc21	46	1.2	50*	-4	-14
COc1ccc2nc(NC(=O)CSc3nnc(-c4ccoc4C)n3C)sc2c1	-7	1.5	107*	-2	-7
COc1ccc(CS(=O)(=O)/C(Cl)=C(/Cl)C(=O)Nc2ccc(OC)nc2)cc1	/	0.3	/	/	/
O=C(O)CCC(=O)N1CCN(c2ccc(C(=O)c3ccc(F)cc3)cc2)CC1	-11	1.1	15	1	19
Cc1cc(C(=O)N[C@@H](c2ccccc2)[C@]2(C)C[C@H]2[C@@H](C)C(=O)Nc2ccc3ccccc3c2)n(C)n1	/	1.3	/	/	/
COc1cccc(CNC(=O)c2cc3oc4ccccc4c3n2C)c1OC	-5	1	-8	29*	18
O=C(NCCN1C(=O)C2C3C=CC(C3)C2C1=O)Nc1ccccc1 (centres undefined)	-3	1.1	16	-5	-8
CCOc1cc(C(=O)N(C)c2ccccc2)cc(OCC)c1OCC	-14	1.3	-9	2	22
O=C(Nc1ccc2c(c1)OCO2)c1ccc(CN2CCOCC2)cc1	52*	1.5	49*	3	-17
COC1CCCCC1Nc1ccc(C)c(C)c1 (centres undefined)	/	0.9	/	/	/
CCOc1ccc(OCc2cccc(C(=O)O)c2)cc1	-95	0	-94	12	97*
COc1ccc(C2=NOC(C(=O)NCc3ccc(F)cc3)C2)cc1OC (centres undefined)	3	0.6	-4	93*	33
SMILES	SF1 activator	MT1-MMP txn act	RORa activator	Jurkat tox 60K	HEK293 NFkB inh
COc1ccccc1-c1noc(-c2ccccc2)n1	65*	0.9	42	0	-29
C=CCOCC(O)CS(=O)(=O)Cc1ccc(Cl)cc1 (centres undefined)	/	1	/	/	/
COc1ccc(NS(=O)(=O)c2ccc3c(c2)oc(=O)n3C)c(OC)c1	6	1.1	-1	-1	9
Cc1ccccc1-c1nc2ccccc2[nH]1	/	2*	/	/	/
Cc1ccc(Nc2cc(C)nn2-c2nc(C)cc(=O)[nH]2)cc1	-96	0.3	-88	94*	68*
O=C(O)CCc1nc(-c2ccc(Cl)cc2)no1	-1	/	-10	-2	16
COc1ccc(-c2noc(-c3ccc(Cl)cc3)n2)cc1	28	1.2	49*	9	-12
O=C(Nc1ccc(NC(=O)C2CCCCC2)nc1)c1ccco1	/	1.5	/	/	/
Nc1c(C(=O)NC2CCCC2)c2nc3ccccc3nc2n1/N=C/c1cccnc1	-9	0.9	-17	-4	-6
COc1ccc(NC(=O)c2cc(C(C)C)on2)c(OC)c1	50*	1.5	70*	-8	-12
CC(=NC1CCCC1)c1c(C)[nH]n(-c2nc3ccccc3s2)c1=O	71*	0.8	8	/	/
COc1cccc(C2=CC(c3cc(OC)ccc3OC)n3nnnc3N2)c1 (centres undefined)	-3	1.1	20	90*	10
O=C(NCc1ccccc1)c1cc(-c2cccc(O)c2)on1	-10	1.3	31	-2	2
Cc1ccc(-c2cc3c(nn2)-c2ccccc2C3=O)cc1	-88	/	-83	16	62*
CC1CN(c2ncnc3c2cnn3-c2ccc(Cl)cc2)CC(C)O1 (centres undefined)	75*	1.5	67*	4	-44
COc1ccc(Nc2cc(C)nc3ncnn23)c(OC)c1	-1	1.2	-4	-9	17
Clc1ccc(OCCn2cnc3ccccc32)cc1	-14	1.1	18	5	6
CNc1oc(-c2ccc(OCc3ccccc3)cc2)nc1C#N	58*	1.1	27	-4	15
CC(C)(C)c1csc(NC(=O)c2ccc(Cl)s2)n1	53*	1.4	54*	22	-4
Cn1cc(Br)c(C(=O)N2CCN(c3cccc(Cl)c3)CC2)n1	/	1.2	/	/	/
Cc1occc1C(=O)Nc1ccc2ccccc2c1	48	0.9	120*	2	-39
Cc1cc(C)cc(-c2nc(-c3ccncc3)no2)c1	90*	1.3	42	0	5
Cc1csc(NC(=O)c2cccs2)n1	53*	1.3	18	-11	-31
Cc1cccc(OCC(=O)Nc2cc(C)ccc2O)c1	2	1.4	0	55*	15
O=c1c2ccccc2cnn1-c1nc2ccccc2s1	-90	0	-90	2	77*
SMILES	SF1 activator	MT1-MMP txn act	RORa activator	Jurkat tox 60K	HEK293 NFkB inh
Cc1ccc(O)c(-c2cc(-c3cccc(F)c3)n[nH]2)c1	/	2.1*	/	/	/
CCOC(=O)CS(=O)(=O)c1nc(-c2ccccc2)cc(C(F)(F)F)n1	-44	0.9	-60	55*	4
COc1ccc2oc(=O)c(-c3nc(C)cs3)cc2c1	54*	1.3	12	/	/
Cc1ccc(-n2ncc3c2ncn2c(C)nnc32)cc1C	21	1	60*	-11	-45
COc1ccc(-c2nc3c(n2O)CCCC3=O)cc1OC	3	1.1	2	2	25
CC(C)NC(=O)Cn1nnc(-c2ccc(Cl)cc2)n1	2	1.1	-5	-3	8
Cc1cnc2cc(Cl)c(Cl)cc2n1	/	1.1	/	/	/
CCOC(=O)c1[nH]c2c(c1C)C(=O)CC(c1ccco1)C2 (centres undefined)	-43	0.3	-26	100*	41*
CS(=O)(=O)N(CC(=O)N1CCc2ccccc2C1)Cc1ccc(Cl)cc1	/	1.1	/	/	/
O=C(Cn1c(=O)[nH]c2ccsc2c1=O)NC1CCCCCC1	8	1	-8	/	10
